In experiment [1] the target is T1, Mitogen-activated protein kinase kinase kinase 7 (Homo sapiens) (UniProt O43318).
T1 sequence (whole entry): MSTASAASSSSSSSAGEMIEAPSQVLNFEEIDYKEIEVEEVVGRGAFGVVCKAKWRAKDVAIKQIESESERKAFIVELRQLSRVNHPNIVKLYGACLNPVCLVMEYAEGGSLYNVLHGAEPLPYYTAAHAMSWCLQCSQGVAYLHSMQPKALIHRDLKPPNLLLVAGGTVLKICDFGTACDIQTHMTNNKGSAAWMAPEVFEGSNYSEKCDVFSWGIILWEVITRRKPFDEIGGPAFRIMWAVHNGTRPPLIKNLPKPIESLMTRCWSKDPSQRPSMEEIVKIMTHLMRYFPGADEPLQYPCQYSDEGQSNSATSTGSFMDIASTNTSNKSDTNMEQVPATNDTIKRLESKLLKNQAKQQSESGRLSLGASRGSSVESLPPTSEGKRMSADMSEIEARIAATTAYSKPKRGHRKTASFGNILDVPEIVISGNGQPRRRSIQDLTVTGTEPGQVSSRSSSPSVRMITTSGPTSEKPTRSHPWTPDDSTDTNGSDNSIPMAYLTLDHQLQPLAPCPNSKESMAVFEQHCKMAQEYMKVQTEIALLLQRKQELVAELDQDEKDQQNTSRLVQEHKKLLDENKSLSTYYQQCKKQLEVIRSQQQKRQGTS
Briefly: Inhibition of TAK1 (unknown origin) at 500 nM by ADP-Glo kinase assay. On the technique in general: ADP-Glo first removes unused ATP, then detects ADP through luciferase.

Experiment [2] has as its target T1, Mitogen-activated protein kinase kinase kinase 7 (Homo sapiens). In words: Inhibition of TAK1 (unknown origin) at 100 nM by ADP-Glo kinase assay.
Experiment [3] has as its system MPC-11. In words: Cytotoxicity against mouse MPC-11 cells assessed as reduction in cell viability at 0.2 to 1 uM to incubated for 72 hrs by CellTiter-Blue assay. It is filed as functional, cell-based. The settings on record: dose 0.2-1 µM. Put shortly: (§1)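 H929 (RPMI, 10% heat-inactivated FBS) or MPC-11 (DMEM, 10% FBS) cells, under 10 passages, 37 °C, 5% CO₂; 4–5 × 10³ cells/well seeded, 24 h, then compound at various concentrations for 72 h. CellTiter-Blue added for 3 h, fluorescence ex/em 560/590 nm. Normalized to DMSO-treated cells; triplicate, mean and standard deviation.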

Experiment [4] addresses T1, Mitogen-activated protein kinase kinase kinase 7 (Homo sapiens). Briefly: Inhibition of TAK1 (unknown origin) at 20 nM by ADP-Glo kinase assay.
The subject of experiment [5] is MPC-11. Briefly: Cytotoxicity against mouse MPC-11 cells assessed as reduction in cell viability at 200 nM incubated for 72 hrs by CellTiter-Blue assay. It counts as functional. Put shortly: as §1
In the next experiment the test system is NCI-H929. Briefly: Cytotoxicity against human NCI-H929 cells assessed as reduction in cell viability incubated for 72 hrs by CellTiter-Blue assay. It counts as functional. The essentials:
as §1
Background: Alamar Blue is a resazurin reagent that responds to reducing activity.

Experiment [6] deals with MPC-11. Briefly: Cytotoxicity against mouse MPC-11 cells assessed as reduction in cell viability incubated for 72 hrs by CellTiter-Blue assay. It counts as functional. The essentials: as §1
The target in experiment [7] is Mitogen-activated protein kinase kinase kinase 7 (Mus musculus) (UniProt Q62073). In words: Inhibition of TAK1 in mouse MPC-11 cells assessed as reduction in TAK1 phosphorylation at Ser412 residue at 0.1 to 0.5 uM incubated for 48 hrs by Western blot analysis. The settings on record: dose 0.1-0.5 µM. It is filed as cell-based. The essentials:
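MPC-11 cells (0.5–1 × 10⁶/well) seeded, treated after 24 h for 48 h; DMSO control. BCA protein quantitation, 10% SDS-PAGE, PVDF; pTAK1, TAK1, β-actin antibodies overnight 4 °C, HRP secondaries 2 h 24 °C, chemiluminescence. Bands quantified relative to actin; duplicates, mean and standard deviation.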
(In western blotting, separated proteins are transferred to a membrane and probed.)

Experiment [8] deals with Mitogen-activated protein kinase kinase kinase 7 (Homo sapiens, UniProt O43318). In words: Inhibition of human TAK1 using casein as substrate in presence of [gamma-33P]-ATP by radiometric hotspot kinase assay.

The source made the active and inactive calls. No cut-off for these calls is given here. Some results are limits rather than exact numbers.

Sequence of Mitogen-activated protein kinase kinase kinase 7 (Mus musculus) (Q62073 whole entry): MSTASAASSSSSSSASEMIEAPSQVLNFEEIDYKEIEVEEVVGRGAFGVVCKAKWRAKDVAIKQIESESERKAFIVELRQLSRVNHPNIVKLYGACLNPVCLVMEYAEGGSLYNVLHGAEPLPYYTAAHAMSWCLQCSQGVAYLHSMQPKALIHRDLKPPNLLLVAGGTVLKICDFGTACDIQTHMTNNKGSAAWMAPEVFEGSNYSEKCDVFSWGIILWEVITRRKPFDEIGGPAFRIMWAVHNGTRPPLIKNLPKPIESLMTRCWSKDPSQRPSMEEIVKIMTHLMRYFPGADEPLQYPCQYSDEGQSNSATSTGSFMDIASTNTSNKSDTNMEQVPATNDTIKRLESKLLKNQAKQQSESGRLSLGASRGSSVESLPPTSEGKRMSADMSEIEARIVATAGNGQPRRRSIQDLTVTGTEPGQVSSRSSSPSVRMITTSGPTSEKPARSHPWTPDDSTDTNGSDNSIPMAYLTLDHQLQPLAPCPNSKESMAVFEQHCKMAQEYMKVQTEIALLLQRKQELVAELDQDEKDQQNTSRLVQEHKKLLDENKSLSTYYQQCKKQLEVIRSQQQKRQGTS

In general, inhibition refers to the drop in the measured response relative to a control, in per cent. In experiment [1], `C[C@@H]1CN(c2ccc3ncc(-c4cccc(C#N)c4)n3n2)C[C@H](C)O1` came in with an inhibition below 50%.
For `Cc1n[nH]c2ccc(-c3cnc4ccc(N5C[C@@H](C)O[C@H](C)C5)nn34)cc12`, the inhibition in [2], in experiment [1] and in experiment [4] was above 50% throughout. In the experiment on MPC-11 [3], the outcome was Active.
With `Cc1n[nH]c2ccc(-c3cnc4ccc(N5CCOCC5)nn34)cc12`, the inhibition is 91% in experiment [2] and above 50% in experiment [1].
On the same counts, the results for `C[C@@H]1CN(c2ccc3ncc(-c4ccc5[nH]ncc5c4)n3n2)C[C@H](C)O1` are above 50% and above 50%.
On to `Cc1n[nH]c2ccc(-c3cnc4ccc(N5CCO[C@@H](C)C5)nn34)cc12`, for which the results for the inhibition in [2], in experiment [1] and in [4] were above 50%, 100% and above 50%, respectively. The inhibition result in the experiment on MPC-11 [5] is “inactive”. In addition, the result in the experiment with MPC-11 [3] was inactive.
With `C[C@@H]1CN(c2ccc3ncc(-c4ccc(F)cc4)n3n2)C[C@H](C)O1`, the inhibition in experiment [1] is below 50%.
What is called GI50 is the concentration giving 50% growth inhibition. With `Cc1n[nH]c2ccc(-c3cnc4ccc(N5C[C@@H](C)O[C@@H](C)C5)nn34)cc12`, the inhibition in experiment [2] was 95%; in experiment [1], 100%; in experiment [4], above 50%. The figures for the concentration for 50% growth inhibition (GI50) in the experiment on NCI-H929 and in the experiment on MPC-11 [6] were 87 nM and 72 nM, respectively. For the same molecule, the inhibition result in experiment [7] is “Active”.
Molecule `C[C@@H]1CN(c2ccc3ncc(-c4ccc5c(c4)CC(=O)N5)n3n2)C[C@H](C)O1` came in with an inhibition in [1] below 50%.
In the case of `C[C@@H]1CN(c2ccc3ncc(-c4cccnc4)n3n2)C[C@H](C)O1`, in [1], the inhibition was below 50%.
In the case of `C[C@@H]1CN(c2ccc3ncc(-c4ccc(S(N)(=O)=O)cc4)n3n2)C[C@H](C)O1`, the inhibition in [1] is below 50%.
On to `Cc1nc2ccc(N3C[C@@H](C)O[C@@H](C)C3)nn2c1-c1ccc2[nH]nc(C)c2c1`, for which the inhibition in experiment [1] was below 50%.
For `C[C@@H]1CN(c2ccc3ncc(-c4ccc(F)c(C#N)c4)n3n2)C[C@H](C)O1`, in experiment [1], the inhibition was below 50%.
In experiment [1], `C[C@@H]1CN(c2ccc3ncc(-c4ccc(C(F)(F)F)cc4)n3n2)C[C@H](C)O1` gave an inhibition below 50%.
Consider `CCc1n[nH]c2ccc(-c3cnc4ccc(N5C[C@@H](C)O[C@@H](C)C5)nn34)cc12`, for which the inhibition in [2] was above 50%; in experiment [1], 100%; in [4] it was above 50%. Also, the GI50 in the experiment with NCI-H929 was 30 nM; in the experiment on MPC-11 [6] it was 94 nM.
Take `C[C@@H]1CN(c2ccc3ncc(-c4ccc(C#N)cc4)n3n2)C[C@H](C)O1`: the inhibition in [1] was below 50%.
Regarding `Cc1n[nH]c2ccc(-c3cnc4cccnn34)cc12`, the inhibition in experiment [2] is 26%.
In experiment [1], `C[C@@H]1CN(c2ccc3ncc(-c4ccc(Cl)cc4)n3n2)C[C@H](C)O1` showed an inhibition below 50%.
As for `C[C@@H]1CN(c2ccc3ncc(-c4ccc(C(N)=O)cc4)n3n2)C[C@H](C)O1`, the figures for the inhibition in experiment [2] and in experiment [1] were below 50% and 74%, respectively.
Take `Cc1n[nH]c2ccc(-c3cnc4ccc(N5CCOC(C)(C)C5)nn34)cc12`: the inhibition in [2] was above 50%; in experiment [1], 100%; in experiment [4], above 50%. Also, the values for the GI50 in the experiment on NCI-H929 and in the experiment with MPC-11 [6] were 24 nM and 126 nM, respectively. In addition, the result in the experiment with MPC-11 [3] was Active.
`C[C@@H]1CN(c2ccc3ncc(-c4ccncc4)n3n2)C[C@H](C)O1` gave an inhibition in experiment [1] below 50%.
In experiment [1], `C[C@@H]1CN(c2ccc3ncc(-c4cccc5[nH]ncc45)n3n2)C[C@H](C)O1` yielded an inhibition below 50%.
For the molecule `C[C@@H]1CN(c2ccc3ncc(-c4ccc5cnn(C)c5c4)n3n2)C[C@H](C)O1`, the inhibition in [2] and in experiment [1] was above 50% each time.
In the case of `C[C@@H]1CN(c2ccc3ncc(-c4ccc(CC#N)cc4)n3n2)C[C@H](C)O1`, the inhibition in experiment [1] was below 50%.
Regarding `C[C@@H]1CN(c2ccc3ncc(-c4ccccc4)n3n2)C[C@H](C)O1`, the inhibition in [1] is below 50%.
On to `Cc1n[nH]c2ccc(-c3cnc4ccc(N5C[C@H]6C[C@@H]5CO6)nn34)cc12`, for which the inhibition in experiment [2], in [1] and in experiment [4] was above 50% each time. For the same molecule, the values for the 50% growth inhibitory concentration (GI50) in the experiment with NCI-H929 and with MPC-11 [6] were 71 nM and 155 nM, respectively. Further, the result in the experiment with MPC-11 [3] was Active.
One may read the IC50 as the concentration that inhibits the measured activity by half. `CCCn1/c(=N/C(=O)c2cccc(C(N)=O)c2)[nH]c2ccccc21`: the half-inhibitory concentration (IC50) in [8] is 187 nM. Further, the GI50 in the experiment with NCI-H929 was 51000 nM; in the experiment on MPC-11 [6], 8500 nM.
In the case of `COCCN1CCN(c2ccc3ncc(-c4ccc5[nH]nc(C)c5c4)n3n2)CC1`, the inhibition in experiment [2] was 46%; in experiment [1] it was above 50%.
Turning to `C[C@@H]1CN(c2ccc3ncc(-c4ccc5cn[nH]c5c4)n3n2)C[C@H](C)O1`, the inhibition in [2] and in experiment [1] was above 50% throughout.
Turning to `Cc1n[nH]c2ccc(-c3cnc4ccc(N5C[C@@H]6C[C@H]5CO6)nn34)cc12`, the inhibition in experiment [2], in experiment [1] and in experiment [4] was above 50% throughout. Further, the GI50 in the experiment with NCI-H929 turned out to be 45 nM; with MPC-11 [6], 101 nM. Besides, the outcome with MPC-11 [3] was Active.
In experiment [1], `C[C@@H]1CN(c2ccc3ncc(-c4ccc5c(cnn5C)c4)n3n2)C[C@H](C)O1` yielded an inhibition below 50%.
Take `C[C@@H]1CN(c2ccc3ncc(-c4cccc(S(C)(=O)=O)c4)n3n2)C[C@H](C)O1`: in [1], the inhibition is below 50%.
As to `Cc1n[nH]c2ccc(-c3cnc4ccc(N5CCO[C@H](C)C5)nn34)cc12`, the inhibition in [2], in experiment [1] and in experiment [4] was above 50% throughout. The inhibition at 0.2 µM with MPC-11 [5] was around 50%. Besides, the outcome in the experiment on MPC-11 [3] was Active.
In the case of `Cc1n[nH]c2ccc(-c3cnc4ccc(N5CC6CCC(C5)O6)nn34)cc12`, the inhibition in experiment [2], in experiment [1] and in experiment [4] was above 50% in each case. Moreover, the GI50 in the experiment on NCI-H929 amounted to 33 nM; in the experiment on MPC-11 [6] it was 131 nM. Also, the result with MPC-11 [3] was Active.
Regarding `CNC(=O)c1ccc(-c2cnc3ccc(N4C[C@@H](C)O[C@@H](C)C4)nn23)cc1`, the inhibition in experiment [1] is below 50%.
On the same count and under the same terms, the result for `C[C@@H]1CN(c2ccc3ncc(-c4ccc(OC(F)(F)F)cc4)n3n2)C[C@H](C)O1` reads below 50%.

The values above are taken from ChEMBL document CHEMBL5357042, “Discovery of imidazo[1,2-b]pyridazine-containing TAK1 kinase inhibitors with excellent activities against multiple myeloma” (RSC Med Chem, 2024).
